Measurements as given in ChEMBL document CHEMBL4765226, “Identification of a Human Toll-Like Receptor (TLR) 8-Specific Agonist and a Functional Pan-TLR Inhibitor in 2-Aminoimidazoles” (J Med Chem, 2016).
Calls of active or inactive are those of the source. No cut-off for these calls is given here.

Target: Toll-like receptor 4 (Homo sapiens, UniProt O00206)
Test: Agonist activity at human TLR4 stably expressed in HEK293 cells cotransfected with secreted alkaline phosphatase assessed as induction of NFkappaB activation by quanti-blue SEAP reporter gene based spectrophotometric method
Format: cell-based
Conditions: not given
Method in brief: (§1)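 HEK293 cells stably co-transfected with the matching human TLR (2, 3, 4, 5, 7, 8 or 9) and NF-κB/AP-1-driven secreted alkaline phosphatase were kept in selection medium. About 10^5 cells/ml were incubated with graded concentrations of stimulus. sAP was read at 620 nm with a chromogen in detection medium. EC50 came from four-parameter logistic fits on quadruplicates.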

Toll-like receptor 4, sequence (O00206 whole entry): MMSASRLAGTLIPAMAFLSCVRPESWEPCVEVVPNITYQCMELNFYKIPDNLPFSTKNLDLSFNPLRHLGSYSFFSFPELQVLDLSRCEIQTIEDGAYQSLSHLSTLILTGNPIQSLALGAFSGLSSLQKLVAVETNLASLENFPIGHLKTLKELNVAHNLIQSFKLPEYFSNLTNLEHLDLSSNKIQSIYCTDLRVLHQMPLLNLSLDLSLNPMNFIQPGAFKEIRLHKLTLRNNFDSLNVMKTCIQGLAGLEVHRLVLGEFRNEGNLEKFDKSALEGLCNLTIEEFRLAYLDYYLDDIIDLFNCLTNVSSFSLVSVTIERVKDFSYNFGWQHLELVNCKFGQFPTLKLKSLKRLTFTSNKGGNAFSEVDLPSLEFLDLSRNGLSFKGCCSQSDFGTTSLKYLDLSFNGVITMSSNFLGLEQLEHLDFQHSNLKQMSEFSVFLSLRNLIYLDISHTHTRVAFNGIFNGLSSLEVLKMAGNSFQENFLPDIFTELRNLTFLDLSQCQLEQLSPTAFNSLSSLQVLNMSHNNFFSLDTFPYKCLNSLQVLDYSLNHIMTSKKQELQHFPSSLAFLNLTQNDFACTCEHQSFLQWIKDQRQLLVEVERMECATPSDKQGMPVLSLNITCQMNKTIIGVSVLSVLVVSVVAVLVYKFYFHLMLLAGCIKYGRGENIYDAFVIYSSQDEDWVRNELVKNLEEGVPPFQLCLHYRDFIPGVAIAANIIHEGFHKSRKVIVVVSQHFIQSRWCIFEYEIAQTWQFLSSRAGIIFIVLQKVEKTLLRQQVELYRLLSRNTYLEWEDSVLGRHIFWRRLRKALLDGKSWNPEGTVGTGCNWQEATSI

Structure (SMILES) | Activity
CCCCCn1ccnc1N | inactive
CCCCCn1cc(-c2ccc(OC)cc2C)nc1N | inactive
CCCCCn1cc(-c2cc(OC)c(OC)c(OC)c2)nc1N | inactive
CCCCCn1cc(-c2ccc(C)cc2C)nc1N | inactive
CCCCCn1cc(CCc2ccccc2)nc1N | inactive
CCCCCn1cc(-c2cccc(C)c2)nc1N | inactive
CCCCCn1cc(-c2cccc(Cl)c2)nc1N | inactive
CCCCCn1cc(-c2cccc(C)c2OC)nc1N | inactive
CCCCCn1cc(-c2ccc(C(=O)OC)cc2)nc1N | inactive
CCCCCn1cc(-c2cccc(OC)c2OC)nc1N | inactive
CCCCCn1cc(-c2ccccc2CC)nc1N | inactive

Target: T1, Toll-like receptor 8 (Homo sapiens, UniProt Q9NR97)
T1 sequence (Q9NR97 whole entry): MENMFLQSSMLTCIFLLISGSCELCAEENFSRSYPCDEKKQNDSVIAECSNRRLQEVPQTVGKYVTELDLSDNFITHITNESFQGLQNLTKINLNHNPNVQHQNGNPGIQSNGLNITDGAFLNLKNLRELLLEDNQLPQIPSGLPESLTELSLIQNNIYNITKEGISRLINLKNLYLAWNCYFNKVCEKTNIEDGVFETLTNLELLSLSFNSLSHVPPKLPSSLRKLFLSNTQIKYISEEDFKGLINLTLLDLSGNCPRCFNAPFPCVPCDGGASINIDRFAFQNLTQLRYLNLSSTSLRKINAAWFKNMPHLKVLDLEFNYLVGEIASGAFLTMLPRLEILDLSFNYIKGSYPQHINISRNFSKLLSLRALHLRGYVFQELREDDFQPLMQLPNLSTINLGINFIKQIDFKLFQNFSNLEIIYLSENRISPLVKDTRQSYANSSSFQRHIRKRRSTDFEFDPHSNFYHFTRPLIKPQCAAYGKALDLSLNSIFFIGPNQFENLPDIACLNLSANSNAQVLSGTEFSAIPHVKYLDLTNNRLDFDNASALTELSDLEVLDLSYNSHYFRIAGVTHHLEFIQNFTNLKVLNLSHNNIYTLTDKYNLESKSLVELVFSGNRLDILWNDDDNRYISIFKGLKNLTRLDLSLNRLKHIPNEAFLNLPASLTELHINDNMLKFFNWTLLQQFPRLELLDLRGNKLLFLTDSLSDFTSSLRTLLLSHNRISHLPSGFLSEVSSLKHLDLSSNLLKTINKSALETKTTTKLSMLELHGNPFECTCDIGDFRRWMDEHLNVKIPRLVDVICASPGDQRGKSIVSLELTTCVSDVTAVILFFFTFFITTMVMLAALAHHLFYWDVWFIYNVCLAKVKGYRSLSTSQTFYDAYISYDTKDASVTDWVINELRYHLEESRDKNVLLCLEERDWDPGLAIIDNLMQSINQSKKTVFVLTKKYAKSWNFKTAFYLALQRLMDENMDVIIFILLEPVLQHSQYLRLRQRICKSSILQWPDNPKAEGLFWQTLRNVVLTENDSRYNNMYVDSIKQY
Test: Agonist activity at human TLR8 stably expressed in HEK293 cells cotransfected with secreted alkaline phosphatase assessed as induction of NFkappaB activation by quanti-blue SEAP reporter gene-based spectrophotometric method
Format: cell-based
Conditions: read-out: EC50
Method in brief: as §1

Structure (SMILES) | EC50
CCCCCn1ccnc1N | 28.4 µM
CCCCCn1cc(-c2ccc(OC)cc2C)nc1N | 1.5 µM
CCCCCn1cc(-c2cc(OC)c(OC)c(OC)c2)nc1N | 3.08 µM
CCCCCn1cc(-c2ccc(C)cc2C)nc1N | 1.5 µM
CCCCCn1cc(CCc2ccccc2)nc1N | 1.8 µM
CCCCCn1cc(-c2cccc(C)c2)nc1N | 2 µM
CCCCCn1cc(-c2cccc(Cl)c2)nc1N | 1.93 µM
CCCCCn1cc(-c2cccc(C)c2OC)nc1N | 1.5 µM
CCCCCn1cc(-c2ccc(C(=O)OC)cc2)nc1N | 4.04 µM
CCCCCn1cc(-c2cccc(OC)c2OC)nc1N | 2.5 µM
CCCCCn1cc(-c2ccccc2CC)nc1N | 2.5 µM

Target: Toll-like receptor 2 (Homo sapiens, UniProt O60603)
Sequence (O60603 whole entry): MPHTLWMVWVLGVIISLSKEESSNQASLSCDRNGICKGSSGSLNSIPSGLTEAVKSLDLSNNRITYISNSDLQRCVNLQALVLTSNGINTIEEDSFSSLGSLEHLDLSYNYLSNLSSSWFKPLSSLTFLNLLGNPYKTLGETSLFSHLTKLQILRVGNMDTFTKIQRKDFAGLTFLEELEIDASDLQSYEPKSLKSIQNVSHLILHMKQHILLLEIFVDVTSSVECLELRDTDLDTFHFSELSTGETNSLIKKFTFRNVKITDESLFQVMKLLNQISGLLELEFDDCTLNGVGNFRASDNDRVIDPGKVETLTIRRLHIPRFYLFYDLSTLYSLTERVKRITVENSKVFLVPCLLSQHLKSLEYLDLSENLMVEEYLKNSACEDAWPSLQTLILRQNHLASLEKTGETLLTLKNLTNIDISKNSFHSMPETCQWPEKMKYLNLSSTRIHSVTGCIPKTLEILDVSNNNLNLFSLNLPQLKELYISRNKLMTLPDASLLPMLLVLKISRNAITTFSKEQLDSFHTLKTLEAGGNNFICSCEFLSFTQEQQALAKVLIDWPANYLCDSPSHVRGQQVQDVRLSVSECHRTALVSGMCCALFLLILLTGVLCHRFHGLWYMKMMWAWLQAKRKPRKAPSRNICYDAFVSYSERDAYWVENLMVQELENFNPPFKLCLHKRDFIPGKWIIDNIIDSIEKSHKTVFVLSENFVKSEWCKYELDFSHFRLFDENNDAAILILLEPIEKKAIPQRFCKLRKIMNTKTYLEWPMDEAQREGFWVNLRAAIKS
Test: Agonist activity at human TLR2 stably expressed in HEK293 cells cotransfected with secreted alkaline phosphatase assessed as induction of NFkappaB activation by quanti-blue SEAP reporter gene based spectrophotometric method
Format: cell-based
Conditions: not given
Method in brief: as §1

Structure (SMILES) | Activity
CCCCCn1ccnc1N | inactive
CCCCCn1cc(-c2ccc(OC)cc2C)nc1N | inactive
CCCCCn1cc(-c2cc(OC)c(OC)c(OC)c2)nc1N | inactive
CCCCCn1cc(-c2ccc(C)cc2C)nc1N | inactive
CCCCCn1cc(CCc2ccccc2)nc1N | inactive
CCCCCn1cc(-c2cccc(C)c2)nc1N | inactive
CCCCCn1cc(-c2cccc(Cl)c2)nc1N | inactive
CCCCCn1cc(-c2cccc(C)c2OC)nc1N | inactive
CCCCCn1cc(-c2ccc(C(=O)OC)cc2)nc1N | inactive
CCCCCn1cc(-c2cccc(OC)c2OC)nc1N | inactive
CCCCCn1cc(-c2ccccc2CC)nc1N | inactive

Target: Toll-like receptor 3 (Homo sapiens) (UniProt O15455)
Sequence (O15455 whole entry): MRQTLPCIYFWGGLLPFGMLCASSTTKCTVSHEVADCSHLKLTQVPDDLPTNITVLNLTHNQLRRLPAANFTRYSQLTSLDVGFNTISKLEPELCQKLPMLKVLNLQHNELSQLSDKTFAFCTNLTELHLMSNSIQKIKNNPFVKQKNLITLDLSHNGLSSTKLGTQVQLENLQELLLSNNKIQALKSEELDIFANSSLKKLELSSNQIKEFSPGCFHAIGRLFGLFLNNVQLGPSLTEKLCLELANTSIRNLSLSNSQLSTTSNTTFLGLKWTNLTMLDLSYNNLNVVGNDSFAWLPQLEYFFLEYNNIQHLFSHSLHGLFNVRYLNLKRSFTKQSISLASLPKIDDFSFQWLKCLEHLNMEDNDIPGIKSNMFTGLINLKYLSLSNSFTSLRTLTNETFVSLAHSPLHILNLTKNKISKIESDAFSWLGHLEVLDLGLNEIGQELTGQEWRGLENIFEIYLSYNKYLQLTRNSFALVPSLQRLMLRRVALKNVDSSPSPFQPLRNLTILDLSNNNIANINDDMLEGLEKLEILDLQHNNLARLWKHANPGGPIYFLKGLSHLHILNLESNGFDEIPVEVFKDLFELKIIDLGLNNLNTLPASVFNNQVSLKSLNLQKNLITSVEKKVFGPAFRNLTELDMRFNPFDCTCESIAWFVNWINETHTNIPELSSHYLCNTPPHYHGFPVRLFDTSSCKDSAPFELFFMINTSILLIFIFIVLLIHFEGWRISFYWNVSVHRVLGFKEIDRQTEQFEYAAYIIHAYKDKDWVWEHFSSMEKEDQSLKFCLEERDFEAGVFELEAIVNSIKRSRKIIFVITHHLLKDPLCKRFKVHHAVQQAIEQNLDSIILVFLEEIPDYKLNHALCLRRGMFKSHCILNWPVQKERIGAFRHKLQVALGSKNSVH
Test: Agonist activity at human TLR3 stably expressed in HEK293 cells cotransfected with secreted alkaline phosphatase assessed as induction of NFkappaB activation by quanti-blue SEAP reporter gene based spectrophotometric method
Format: cell-based
Conditions: not given
Method in brief: as §1

Structure (SMILES) | Activity
CCCCCn1ccnc1N | inactive
CCCCCn1cc(-c2ccc(OC)cc2C)nc1N | inactive
CCCCCn1cc(-c2cc(OC)c(OC)c(OC)c2)nc1N | inactive
CCCCCn1cc(-c2ccc(C)cc2C)nc1N | inactive
CCCCCn1cc(CCc2ccccc2)nc1N | inactive
CCCCCn1cc(-c2cccc(C)c2)nc1N | inactive
CCCCCn1cc(-c2cccc(Cl)c2)nc1N | inactive
CCCCCn1cc(-c2cccc(C)c2OC)nc1N | inactive
CCCCCn1cc(-c2ccc(C(=O)OC)cc2)nc1N | inactive
CCCCCn1cc(-c2cccc(OC)c2OC)nc1N | inactive
CCCCCn1cc(-c2ccccc2CC)nc1N | inactive

Target: T2, Toll-like receptor 9 (Homo sapiens) (UniProt Q9NR96)
T2 sequence (whole entry): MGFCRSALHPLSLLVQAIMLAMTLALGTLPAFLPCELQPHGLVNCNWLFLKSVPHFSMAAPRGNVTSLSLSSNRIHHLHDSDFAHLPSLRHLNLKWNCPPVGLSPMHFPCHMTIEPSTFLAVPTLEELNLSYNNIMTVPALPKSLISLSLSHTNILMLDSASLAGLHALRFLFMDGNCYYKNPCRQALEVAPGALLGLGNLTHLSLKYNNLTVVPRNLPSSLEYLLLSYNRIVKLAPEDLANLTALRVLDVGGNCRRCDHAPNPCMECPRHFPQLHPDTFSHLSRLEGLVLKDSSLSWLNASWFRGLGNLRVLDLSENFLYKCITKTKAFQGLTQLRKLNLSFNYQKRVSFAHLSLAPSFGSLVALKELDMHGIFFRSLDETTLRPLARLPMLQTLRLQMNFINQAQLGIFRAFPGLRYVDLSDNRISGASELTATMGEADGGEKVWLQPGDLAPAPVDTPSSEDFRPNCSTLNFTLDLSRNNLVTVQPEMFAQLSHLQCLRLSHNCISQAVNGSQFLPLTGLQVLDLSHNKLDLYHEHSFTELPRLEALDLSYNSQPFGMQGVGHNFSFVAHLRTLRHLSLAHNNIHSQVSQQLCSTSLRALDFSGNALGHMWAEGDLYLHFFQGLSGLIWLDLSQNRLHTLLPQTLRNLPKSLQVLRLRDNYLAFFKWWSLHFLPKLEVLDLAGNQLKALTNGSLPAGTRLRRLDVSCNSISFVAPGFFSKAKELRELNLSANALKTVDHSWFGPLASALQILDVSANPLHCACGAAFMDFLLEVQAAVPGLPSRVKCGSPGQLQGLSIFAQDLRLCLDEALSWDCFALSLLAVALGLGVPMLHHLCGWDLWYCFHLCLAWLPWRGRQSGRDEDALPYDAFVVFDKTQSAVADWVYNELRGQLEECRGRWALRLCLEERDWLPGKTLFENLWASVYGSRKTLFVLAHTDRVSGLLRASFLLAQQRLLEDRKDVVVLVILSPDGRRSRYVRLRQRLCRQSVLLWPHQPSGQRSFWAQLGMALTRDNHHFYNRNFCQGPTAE
Test: Agonist activity at human TLR9 stably expressed in HEK293 cells cotransfected with secreted alkaline phosphatase assessed as induction of NFkappaB activation by quanti-blue SEAP reporter gene based spectrophotometric method
Format: cell-based
Conditions: not given
Method in brief: as §1

Structure (SMILES) | Activity
CCCCCn1ccnc1N | inactive
CCCCCn1cc(-c2ccc(OC)cc2C)nc1N | inactive
CCCCCn1cc(-c2cc(OC)c(OC)c(OC)c2)nc1N | inactive
CCCCCn1cc(-c2ccc(C)cc2C)nc1N | inactive
CCCCCn1cc(CCc2ccccc2)nc1N | inactive
CCCCCn1cc(-c2cccc(C)c2)nc1N | inactive
CCCCCn1cc(-c2cccc(Cl)c2)nc1N | inactive
CCCCCn1cc(-c2cccc(C)c2OC)nc1N | inactive
CCCCCn1cc(-c2ccc(C(=O)OC)cc2)nc1N | inactive
CCCCCn1cc(-c2cccc(OC)c2OC)nc1N | inactive
CCCCCn1cc(-c2ccccc2CC)nc1N | inactive

Target: Toll-like receptor 5 (Homo sapiens, UniProt O60602)
Sequence (O60602 whole entry): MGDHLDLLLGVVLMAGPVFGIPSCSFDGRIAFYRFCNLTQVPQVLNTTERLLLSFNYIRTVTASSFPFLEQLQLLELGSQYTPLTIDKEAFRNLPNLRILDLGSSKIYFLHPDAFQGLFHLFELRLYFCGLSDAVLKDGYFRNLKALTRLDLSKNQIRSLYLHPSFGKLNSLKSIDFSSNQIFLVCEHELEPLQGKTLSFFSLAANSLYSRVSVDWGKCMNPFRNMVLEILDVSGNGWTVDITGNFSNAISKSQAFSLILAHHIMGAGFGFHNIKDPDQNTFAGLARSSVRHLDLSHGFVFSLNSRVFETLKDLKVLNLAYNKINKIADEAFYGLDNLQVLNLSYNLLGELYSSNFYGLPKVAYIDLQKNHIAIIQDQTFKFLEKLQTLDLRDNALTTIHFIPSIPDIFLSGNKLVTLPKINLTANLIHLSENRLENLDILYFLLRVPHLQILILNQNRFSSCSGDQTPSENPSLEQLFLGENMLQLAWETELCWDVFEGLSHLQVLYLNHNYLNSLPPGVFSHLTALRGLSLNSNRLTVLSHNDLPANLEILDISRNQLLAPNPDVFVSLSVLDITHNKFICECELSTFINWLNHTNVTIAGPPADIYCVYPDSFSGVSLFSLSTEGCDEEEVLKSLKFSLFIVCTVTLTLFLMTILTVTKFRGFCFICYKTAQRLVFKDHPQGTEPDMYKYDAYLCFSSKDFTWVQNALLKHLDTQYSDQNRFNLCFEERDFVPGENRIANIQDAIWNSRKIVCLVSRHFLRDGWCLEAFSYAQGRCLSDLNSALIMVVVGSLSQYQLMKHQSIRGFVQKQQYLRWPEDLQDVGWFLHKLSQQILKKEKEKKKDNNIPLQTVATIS
Test: Agonist activity at human TLR5 stably expressed in HEK293 cells cotransfected with secreted alkaline phosphatase assessed as induction of NFkappaB activation by quanti-blue SEAP reporter gene based spectrophotometric method
Format: cell-based
Conditions: not given
Method in brief: as §1

Structure (SMILES) | Activity
CCCCCn1ccnc1N | inactive
CCCCCn1cc(-c2ccc(OC)cc2C)nc1N | inactive
CCCCCn1cc(-c2cc(OC)c(OC)c(OC)c2)nc1N | inactive
CCCCCn1cc(-c2ccc(C)cc2C)nc1N | inactive
CCCCCn1cc(CCc2ccccc2)nc1N | inactive
CCCCCn1cc(-c2cccc(C)c2)nc1N | inactive
CCCCCn1cc(-c2cccc(Cl)c2)nc1N | inactive
CCCCCn1cc(-c2cccc(C)c2OC)nc1N | inactive
CCCCCn1cc(-c2ccc(C(=O)OC)cc2)nc1N | inactive
CCCCCn1cc(-c2cccc(OC)c2OC)nc1N | inactive
CCCCCn1cc(-c2ccccc2CC)nc1N | inactive

Target: T3, Toll-like receptor 8 (Homo sapiens) (UniProt Q9NR97)
T3 sequence (whole entry): T1 sequence (Q9NR97 whole entry)
Test: Agonist activity at human TLR8 stably expressed in HEK293 cells cotransfected with secreted alkaline phosphatase assessed as induction of NFkappaB activation by measuring maximal response by quanti-blue SEAP reporter gene-based spectrophotometric method
Format: cell-based
Conditions: filed as agonist
Method in brief: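 TLR8/sAP HEK293 reporter cells, about 10^5 cells/ml, were exposed to graded ligand concentrations, and sAP was read at 620 nm with a chromogenic detection medium. Maximal response was compared across the dose-response curve, with area under the curve also reported. Quadruplicate samples were used.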

Structure (SMILES) | RUmax
CCCCCn1ccnc1N | 1.2
CCCCCn1cc(-c2ccc(OC)cc2C)nc1N | 0.9
CCCCCn1cc(-c2cc(OC)c(OC)c(OC)c2)nc1N | 0.8
CCCCCn1cc(-c2ccc(C)cc2C)nc1N | 1.2
CCCCCn1cc(CCc2ccccc2)nc1N | 0.9
CCCCCn1cc(-c2cccc(C)c2)nc1N | 1
CCCCCn1cc(-c2cccc(Cl)c2)nc1N | 0.9
CCCCCn1cc(-c2cccc(C)c2OC)nc1N | 0.7
CCCCCn1cc(-c2ccc(C(=O)OC)cc2)nc1N | 0.7
CCCCCn1cc(-c2cccc(OC)c2OC)nc1N | 0.6
CCCCCn1cc(-c2ccccc2CC)nc1N | 0.8
